Screens (PubChem BioAssay)
MT1-MMP act inh – inhibitors of human MT1-MMP activation; P50281; HT1080 RFP-PRO-GFP cells, GFP/RFP ratio fluorescence, overnight; percent of plate control window, DMSO zero; GFP/RFP ratio change, % at 20 µM; 0.061% of 360,000 active;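 active means GFP/RFP ratio change of at least 30% with cell ATP level not reduced by more than half and red fluorescence within 50% of control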
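system = RFP-PRO-GFP reporter HT1080 cells | dosing = 20 µM single dose, 1% DMSO | timing = overnight cell settling, then overnight compound exposure, 37 °C, 5% CO2 | read-out basis = GFP/RFP fluorescence ratio | controls = DMSO and RFP-L50D-GFP cell wells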
DDE Tn6 FP inh – inhibitors of Tn6 peptide binding to human fibrin DD(E); P02675; Fibrin DD(E) TRITC-Tn6 fluorescence polarization displacement; inhibition, % at 8.3 µM; 0.21% of 370,000 active; AID 720509;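 active means inhibition above a per-campaign cutoff: mean of compounds within control limits plus 3 SD, cut at about 15% in these data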;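 further: 0% = median of all compound wells on the plate and 100% = blocking peptide control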
Neddyl block – blocks human cullin neddylation. TR-FRET cullin neddylation, biochemical. calls only at 25 µM. 0.58% of 360,000 active. AID 651699; in the data active means inhibition above about 36%
Target sequence (P61081 whole entry, looked up): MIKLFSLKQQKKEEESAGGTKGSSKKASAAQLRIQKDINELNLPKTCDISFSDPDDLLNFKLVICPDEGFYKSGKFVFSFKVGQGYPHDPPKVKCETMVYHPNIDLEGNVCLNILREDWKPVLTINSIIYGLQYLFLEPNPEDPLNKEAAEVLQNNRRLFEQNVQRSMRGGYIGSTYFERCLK
Target sequence (Q13564 whole entry, looked up): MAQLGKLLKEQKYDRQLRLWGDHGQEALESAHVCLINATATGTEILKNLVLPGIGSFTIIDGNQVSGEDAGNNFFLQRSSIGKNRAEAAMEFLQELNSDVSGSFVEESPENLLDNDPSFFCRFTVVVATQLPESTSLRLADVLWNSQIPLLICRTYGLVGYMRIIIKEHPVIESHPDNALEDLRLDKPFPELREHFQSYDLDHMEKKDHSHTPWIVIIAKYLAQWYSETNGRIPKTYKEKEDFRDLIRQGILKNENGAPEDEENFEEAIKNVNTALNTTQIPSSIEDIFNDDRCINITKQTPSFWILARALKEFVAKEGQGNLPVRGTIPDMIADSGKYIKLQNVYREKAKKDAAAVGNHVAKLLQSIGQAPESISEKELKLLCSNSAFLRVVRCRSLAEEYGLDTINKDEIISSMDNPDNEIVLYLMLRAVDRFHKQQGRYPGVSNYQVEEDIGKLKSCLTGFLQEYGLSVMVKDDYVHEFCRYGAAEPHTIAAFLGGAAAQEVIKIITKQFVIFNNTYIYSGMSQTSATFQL
Tn7 DDE FP – inhibitors of Tn7 peptide binding to human fibrin DD(E) | P02675 | FP displacement of FITC-Tn7 peptide from fibrin DD(E); 0% = median of compound wells per plate | inhibition, % at 8.3 µM | 0.13% of 370,000 active | AID 720508;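 active means inhibition above the mean of compounds falling within the control limits plus 3 SD of them, cut at about 14% in these data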;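 further: 0% = plate median of compound wells and 100% = 10 µM Aha-Tn7 peptide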
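Assay system: Human clot-derived fibrin DD(E) complex | Buffer or medium: Tris/NaCl/CaCl2 buffer, pH 7.8 | Repeats: One replicate per compound | Benchmarks: Aha-Tn7 high control | Measure: % inhibition scaled between sample-field median and high-control FP | Schedule: 10 min plus 3 h, room temperature | Signal: Fluorescence polarization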
SKN-1 block – C. elegans SKN-1 inhibition | C. elegans VP596 Pgst-4::GFP/RFP ratio, acrylamide-induced, 24 h | inhibition, % at 21.8 µM | 0.49% of 360,000 active;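 active means interference check ratio from 0.5 to 1.5 plus GFP to RFP signal ratio inhibition reaching or exceeding a fixed threshold, cut at about 30% in these data, passing the limit was not always enough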
proKLK7 act – activates the human kallikrein-7 zymogen; 0.9% of 370,000 active; P49862; purified proKLK7, EDANS-DABCYL substrate fluorescence; 100% is mature enzyme control, 0% vehicle; activation, % at 7 µM;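 active means activation above the mean of all tested compounds plus 3 SD, computed per campaign excluding outliers beyond control limits, cut at about 13% in these data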
Tn6 DDE ctr – DD(E)-Tn6 binding inhibition, counter-screen; shares compounds with DDE Tn6 FP inh; Fibrin DD(E), TRITC-Tn6 fluorescence polarization displacement; 0% = median of compound wells, not DMSO; inhibition, % at 8.3 µM; 2% of 680 active; AID 720621;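 active means inhibition above the mean of test compounds lying between the control limits plus 3 SD of those, cut at about 14% in these data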;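 further: 0% = median of compound wells and 100% = wells with Aha-Tn7 blocking peptide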
DDE Tn6 confirm – confirmation of inhibitors of Tn6 binding to human fibrin DD(E); shares compounds with DDE Tn6 FP inh; FP displacement of TRITC-Tn6 peptide from DD(E); 0% = per-plate median of test wells; inhibition, % at 8.3 µM; 10% of 680 active;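 active means inhibition above the mean of compounds lying within the control limits plus 3 SD, cut at about 16% in these data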;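 further: 100% = high control wells holding a competing inhibitor peptide at 10 µM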
Active calls of the source: *. Rows were chosen to be rich in hits. Some 2.2% of all compounds tested hit in one or more screens of this group.

CC1=CN2C(=N)/C(=C/c3ccc([N+](=O)[O-])o3)C(=O)N=C2S1 was read as MT1-MMP act inh 6.0, DDE Tn6 FP inh 20.1*, Neddyl block inactive, Tn7 DDE FP -5.4, SKN-1 block 56.9, proKLK7 act -0.2, Tn6 DDE ctr -11.6 and DDE Tn6 confirm -10.4.
For C=CCOc1c(CNc2cccc(C(=O)O)c2)cccc1OC the results were MT1-MMP act inh 1.1, DDE Tn6 FP inh -4.1, Tn7 DDE FP -2.7, SKN-1 block 3.4 and proKLK7 act -1.3.
Cc1cc(-c2nnn(CCCOC(C)(C)C)c2C)ccc1-c1cn(CCCOC(C)(C)C)nn1 was read as MT1-MMP act inh -4.6, DDE Tn6 FP inh 16.5*, Neddyl block inactive, Tn7 DDE FP -3.7, SKN-1 block 36.9*, proKLK7 act 0.2, Tn6 DDE ctr 5.0 and DDE Tn6 confirm 6.0.
CCOc1ccccc1N/C=C(\C#N)c1nc2ccccc2n1C was read as MT1-MMP act inh 3.6, DDE Tn6 FP inh -1.5, Neddyl block inactive, Tn7 DDE FP -9.0, SKN-1 block -3.2 and proKLK7 act 0.0.
Cc1cc2c(N)cccc2nn1 was read as MT1-MMP act inh 17.7, DDE Tn6 FP inh active, Neddyl block inactive, Tn7 DDE FP 5.1, SKN-1 block 33.2, proKLK7 act 0.3, Tn6 DDE ctr 0.0 and DDE Tn6 confirm 17.6*.
